Screens (PubChem BioAssay)
The list is not random: actives were taken first. Their share in the collection is about 3.5%.
MrgX1 PAM – positive allosteric modulators of MrgX1, primary screen, HEK293 cells, Fluo-4 calcium flux; Mas-related G-protein coupled receptor member X1 (Homo sapiens), Q96LB2; FDSS; active compounds read high; B-score at 10 µM; 310,000 compounds, 0.63% hits; AID 588675, 2011;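 active = plate-corrected calcium response at least 3 library SD above typical, normal starting fluorescence, not activating the receptor alone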;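 also: compound read alongside a low EC10 to EC30 dose of BAM8-22 agonist; peak minus trough fluorescence over baseline measured at the second addition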
Target sequence (Q96LB2 whole entry, looked up): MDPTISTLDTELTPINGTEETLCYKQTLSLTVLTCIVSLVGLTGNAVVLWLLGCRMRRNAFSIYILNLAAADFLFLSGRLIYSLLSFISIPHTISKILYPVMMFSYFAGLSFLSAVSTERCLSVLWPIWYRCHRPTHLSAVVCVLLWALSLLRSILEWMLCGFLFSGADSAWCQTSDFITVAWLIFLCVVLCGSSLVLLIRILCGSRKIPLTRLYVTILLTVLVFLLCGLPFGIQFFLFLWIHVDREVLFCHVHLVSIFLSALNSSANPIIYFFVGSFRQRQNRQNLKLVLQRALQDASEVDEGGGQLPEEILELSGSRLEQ
MrgX1 ag – agonists of human MrgX1 receptor, primary screen, HEK293 cells, Fluo-4 calcium flux; AID 588627, 2011; B-score at 10 µM; 310,000 compounds, 0.44% hits; Mas-related G-protein coupled receptor member X1 (Homo sapiens), Q96LB2; Fluo-4 calcium fluorescence, agonist mode; active compounds read high;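 active = calcium response B-score plate-corrected fluorescence ratio at least 3 library SD, with starting fluorescence B-score inside 5 SD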
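Test system: HEK293 cells stably expressing human MrgX1 receptor; amount: 15,000 cells per well; doses: compound delivered in addition one of three; times: overnight plating before 1 h dye loading; detection: Fluo-4 NW calcium-flux fluorescence, kinetic read; read-out basis: B-scored fluorescence response ratio; controls: positive and negative controls per plate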
RGS4 pot – RGS4 potentiators or activators, primary screen, cell-based, HEK293 M3R inducible RGS4, calcium flux; 310,000 compounds, 0.92% hits; B-score at 10 µM; carbachol calcium flux Fluo4; active compounds read low;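 active = B-score of the integrated calcium signal more than 4 SD below the library mean, with starting fluorescence not abnormally high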;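 also: negative B-score means reduced calcium response which marks RGS4 activation or potentiation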
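Detection: kinetic calcium fluorescence imaging with Fluo4-AM dye, 2 µM / Material: HEK293 cells with stable M3R and inducible RGS4 / Schedule: recording 10 s baseline at 1 Hz, 100 s post-agonist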
RGS4 inh – RGS4 inhibitors, primary screen, cell-based, HEK293 M3R inducible RGS4, calcium flux. Regulator of G-protein signaling 4 (Homo sapiens), P49798. Fluo-4 calcium flux; active compounds read high; triggered by carbachol at its EC20. B-score at 10 µM. 310,000 compounds, 0.45% hits. AID 463165, 2010;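 active = B-score, a plate-corrected calcium signal, over three deviations above library mean, with baseline fluorescence within five deviations of library mean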;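 also: RGS4 expression induced by doxycycline in cells with stable M3 receptor; B-score is computed from the integrated fluorescence ratio over baseline after carbachol; higher B-score means a larger calcium signal and so more RGS4 inhibition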
Target sequence (P49798 whole entry, looked up): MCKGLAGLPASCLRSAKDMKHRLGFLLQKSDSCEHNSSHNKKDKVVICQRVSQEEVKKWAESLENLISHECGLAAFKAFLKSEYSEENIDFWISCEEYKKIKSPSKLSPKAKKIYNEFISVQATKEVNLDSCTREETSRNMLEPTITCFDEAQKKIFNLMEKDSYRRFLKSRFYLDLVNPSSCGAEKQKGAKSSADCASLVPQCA
MrgX1 antag – antagonists of human MrgX1 receptor, primary screen, HEK293 cells, Fluo-4 calcium flux; Mas-related G-protein coupled receptor member X1 (Homo sapiens), Q96LB2; B-score at 10 µM; AID 588676, 2011; BAM8-22 antagonism; active compounds read low; 310,000 compounds, 1.3% hits;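 active = calcium-response B-score plate-corrected more than 3 library SD below zero, starting fluorescence within 5 deviations, no agonist response on first addition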;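 also: peak minus trough fluorescence over baseline after final BAM8-22 challenge near maximal dose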
MrgX1 antag conf – MrgX1 receptor antagonists, duplicate retest, confirmation, HEK293 cells, Fluo-4 calcium flux; AID 602420, 2012; remaining BAM8-22 calcium response % of control (active compounds read low), % at 10 µM; 2,300 compounds, 19% hits; shares compounds with MrgX1 antag; BAM8-22 calcium flux; active compounds read low;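 active = remaining agonist calcium response no higher than 100% minus 3 SD of agonist-only control wells, with starting fluorescence near control levels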;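 also: agonist BAM8-22 given at a near maximal EC90 to ECmax level; peak minus minimum fluorescence divided by baseline after agonist addition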
HEK293 Ca flux – nonspecific calcium signal in parental HEK293, confirmation, counter-screen for MrgX1 antagonist project, parental HEK293 cells, Fluo-4 calcium flux. Fluo-4 calcium fluorescence, FDSS. 4,000 compounds, 2% hits. AID 624111, 2012. fluorescence ratio F(max-min)/F0 at 10 µM. shares compounds with MrgX1 antag;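 active = duplicate-averaged calcium fluorescence ratio at least three times the standard deviation of buffer wells, a nonspecific response in parental cells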
HEK293 Ca counter – calcium response in parental HEK293 cells, primary screen, counter-screen for MrgX1 allosteric activator project, cell-based, Fluo-4 calcium flux, duplicate; shares compounds with MrgX1 antag; Fluo-4 fluorescence ratio; active compounds read high; fluorescence ratio F(max-min)/F0 at 10 µM; 4,000 compounds, 0.4% hits;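 active = calcium fluorescence ratio, averaged over duplicates, at least 3 SD of the buffer-well ratio, meaning a nonspecific response in receptor-free cells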;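 also: untransfected parental HEK293 lacking MrgX1 used as counterscreen for MrgX1 allosteric activators; fluorescence change taken during the second addition on a kinetic imager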
HEK293 Ca cntr2 – calcium response in parental HEK293 cells, primary screen, counter-screen for MrgX1 agonist project, cell-based, Fluo-4 calcium flux, duplicate, agonist mode | shares compounds with MrgX1 antag | Fluo-4 calcium fluorescence (FDSS); active compounds read high | fluorescence ratio F(max-min)/F0 at 10 µM | 4,000 compounds, 8.7% hits;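 active = calcium fluorescence ratio at least three times the spread of buffer wells, meaning a non-specific response in parental cells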
* hit, by the source's call; i = inactive; · = no result given.

SMILES | MrgX1 PAM | MrgX1 ag | RGS4 pot | RGS4 inh | MrgX1 antag | MrgX1 antag conf | HEK293 Ca flux | HEK293 Ca counter | HEK293 Ca cntr2
COc1ccc(OC)c(C(C)NC(=O)Nc2cccc(C(C)=O)c2)c1 (centres undefined) | i | i | i | i | -10.2* | i | i | i | i
Cc1ccc(S(=O)(=O)/N=c2\scc(C)n2C)cc1 | i | i | i | i | -5.49* | i | i | i | i
Cc1ccc(NC(=S)NCCc2ccccc2)c(C)c1 | i | i | i | i | -5.18* | i | i | i | i
COc1ccc(Cl)cc1C(=O)NCC(c1ccco1)N1CCCC1 (centres undefined) | i | i | i | i | -5.17* | i | i | i | i
CCCn1c(N)nc2ccccc21 | i | i | i | i | -5.47* | i | i | i | i
COc1ccc(CNS(=O)(=O)c2c(C(=O)N3CCCCCC3)c(C)n(C)c2C)cc1 | i | i | i | i | i | · | · | · | ·
COc1ccccc1-c1cn[nH]c1-c1ccc(OCc2ccccc2)cc1O | i | i | i | i | i | · | · | · | ·
Cc1ccc(S(=O)(=O)n2nnc3ccccc32)c(C)c1C | i | i | i | i | -4.8* | i | i | i | i
O=C(Nc1ccc2c(c1)Cc1ccccc1-2)c1cccnc1 | i | i | i | i | i | · | · | · | ·
CCN(CC(=O)NCc1ccc(F)cc1)C(=O)c1oc2ccccc2c1C | i | i | i | i | i | · | · | · | ·
Cc1cccc(-n2c(SCC(N)=O)nnc2-c2ccccn2)c1C | i | i | i | i | -8.27* | i | i | i | i
Cc1ccc(-c2nc3ccccc3[nH]2)cc1NC(=O)c1ccc2c(c1)OCO2 | i | i | i | i | i | · | · | · | ·
CCC(CC)c1nn2c(N)c(/C=C3\C=Nc4ccccc43)c(=O)nc2s1 | i | i | i | i | i | · | · | · | ·
COc1ccc2[nH]cc(CCNC(C)=O)c2c1 | i | i | i | i | i | · | · | · | ·
OCCN1CCN(c2nc(-c3ccccc3O)nc3ccccc23)CC1 | i | i | i | i | i | · | · | · | ·
C=CCOc1c(Br)cc(CNn2nnnc2N)cc1OCC | i | i | i | i | -4.84* | i | i | i | i
Cc1ccc(-c2nnc(OCc3nc4ccccc4n3C)c3ccccc23)cc1 | i | i | i | i | i | · | · | · | ·
CCOC(=O)CN1C(=O)CN(c2ccc(C)cc2)C1=O | i | i | i | i | -4.97* | i | i | i | i
O=C(CSC1=NS(=O)(=O)c2cc(Cl)ccc2N1)Nc1ccccc1C(F)(F)F | i | i | i | i | -10.5* | i | i | i | i
Cc1cc2ccccc2n1CCNC(=O)C1CC1 | i | i | i | i | -5.99* | i | i | i | i
COc1cccc(NS(=O)(=O)c2c(C)cc(C)cc2C)c1 | i | i | i | i | -5.16* | i | i | i | i
CCCOCC1CC(CCc2nc(=S)[nH][nH]2)C(=O)O1 (centres undefined) | i | i | i | i | -5.3* | i | i | i | i
O=C(Nc1ccc2[nH]ccc2c1)c1ccccc1 | i | i | i | i | -7.85* | 83.8%* | i | i | i
COC(=O)CS(=O)(=O)c1cc(Br)cc2c1N(C(C)=O)CC2 | i | i | i | i | -5.42* | i | i | i | 65.3*
Cc1n[nH]c(=O)c2c(NC(=O)CSc3nnc(-c4ccncc4)n3C)oc(C)c12 | i | i | i | i | -7.07* | i | i | i | i
SMILES | MrgX1 PAM | MrgX1 ag | RGS4 pot | RGS4 inh | MrgX1 antag | MrgX1 antag conf | HEK293 Ca flux | HEK293 Ca counter | HEK293 Ca cntr2
CCCCc1ccc(NC(=O)CSc2nc3ncccc3[nH]2)cc1 | i | i | i | i | -5.68* | i | i | i | i
CC(Oc1ccc(Cl)cc1)C(=O)Nc1ccc(S(=O)(=O)Nc2nccs2)cc1 (centres undefined) | i | i | i | i | -5.6* | i | i | i | 51.4*
COc1ccccc1N1CCN(C2CCC(C)CC2)CC1 (centres undefined) | i | i | i | i | i | · | · | · | ·
O=C(CCS(=O)(=O)Cc1ccccc1)NC1CCCCC1 | i | i | i | i | -4.91* | i | i | i | i
O=C(NCCS(=O)(=O)N1CCCCC1)c1ccccc1 | i | i | i | i | i | · | · | · | ·
O=S(=O)(NC1c2cccc3cccc(c23)C1N1CCNCC1)c1ccc(Cl)cc1 (centres undefined) | i | i | i | i | -5.75* | 83.6%* | i | i | i
COC1=CC(=O)CC(C)C12Oc1cc(OC)cc(OC)c1C2=O (centres undefined) | i | i | i | i | -5.91* | i | i | i | i
CCNc1ccc(C(=O)OC(C(=O)NC(N)=O)C(C)C)cc1[N+](=O)[O-] (centres undefined) | i | i | i | i | i | · | · | · | ·
Clc1cccc(COn2c(-c3ccc(Cl)cc3Cl)nc3ncccc32)c1 | i | i | i | i | i | · | · | · | ·
O=C(NC(Cc1ccccc1)C(=O)O)c1cccnc1Cl (centres undefined) | i | i | i | i | i | · | · | · | ·
